Data: ChEMBL document CHEMBL4229493, “Synthesis and anticancer activity studies of indolylisoxazoline analogues” (Bioorg Med Chem Lett, 2018)
The source made the active and inactive calls. The calls are words filed in the database; no cut-off is given here.

Tests used:
Assay type in all cases: functional, cell-based
MDA-MB-231 = assay: Growth inhibition of human MDA-MB-231 cells after 48 hrs by MTT assay; settings: MDA-MB-231, 48 h
CWR22R = assay: Growth inhibition of human 22Rv1 cells after 48 hrs by MTT assay; settings: 22Rv1, 48 h
LNCaP C4-2 [1] = assay: Growth inhibition of human C4-2 cells after 48 hrs by MTT assay; settings: LNCaP C4-2, 48 h
BXPC-3 = assay: Growth inhibition of human BxPC3 cells after 48 hrs by MTT assay; settings: BXPC-3, 48 h
HEK293 = assay: Growth inhibition of HEK293 cells after 48 hrs by MTT assay; settings: Homo sapiens, HEK293, 48 h
PC-3 = assay: Growth inhibition of human PC3 cells after 48 hrs by MTT assay; settings: PC-3, 48 h
LNCaP C4-2 [2] = assay: Induction of apoptosis in human C4-2 cells assessed as nuclear fragmentation at 2.5 uM after 48 hrs by acridine orange/ethidium bromide staining based inverted fluorescent microscopic method
Outline: (§1)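 C4-2 cells were incubated 48 h with compound, alongside untreated controls. They were then stained with acridine orange (live and dead cells) and ethidium bromide (dead cells only). Nuclear morphology was scored for red fragmented nuclei as apoptosis versus necrosis.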

LNCaP C4-2 [3] = assay: Antimigratory activity against human C4-2 cells at 10 uM after 12 to 48 hrs by wound healing assay
Outline: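 A scratch was made in a C4-2 monolayer. Cells were incubated further for 12, 24 and 48 h, then fixed and imaged to follow migration into the wound.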

LNCaP C4-2 [4] = assay: Induction of ROS generation in human C4-2 cells at 10 uM after 48 hrs by H2-DCF-DA staining based inverted fluorescent microscopic method
Outline: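 C4-2 cells left untreated or exposed 48 h to compound at 10 μM. H2O2 (10 μM) was the positive control. Intracellular ROS was stained with DCFDA and fluorescence quantified.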

LNCaP C4-2 [5] = assay: Induction of apoptosis in human C4-2 cells assessed as DNA fragmentation by measuring DNA ladder formation at 10 uM after 48 hrs by agarose gel electrophoresis method
LNCaP C4-2 [6] = assay: Induction of apoptosis in human C4-2 cells assessed as PARP cleavage at 2.5 uM after 48 hrs by Western blot analysis
Prostatic carcinoma cell = assay: Cytotoxicity against human prostate cancer cells
LNCaP C4-2 [7] = assay: Induction of apoptosis in human C4-2 cells assessed as nuclear fragmentation at 3.5 uM after 48 hrs by acridine orange/ethidium bromide staining based inverted fluorescent microscopic method; outline: as §1
LNCaP C4-2 [8] = assay: Induction of apoptosis in human C4-2 cells assessed as PARP cleavage at 3.5 uM after 48 hrs by Western blot analysis
NCI-H460 = assay: Antiproliferative activity against human NCI-H460 cells

Row | SMILES | IC50 (MDA-MB-231) | IC50 (LNCaP C4-2 [1]) | IC50 (BXPC-3) | IC50 (PC-3) | IC50 (NCI-H460) | IC50 (CWR22R) | IC50 (HEK293) | Activity (LNCaP C4-2 [2]) | Activity (LNCaP C4-2 [3]) | Activity (LNCaP C4-2 [4]) | Activity (LNCaP C4-2 [5]) | Activity (LNCaP C4-2 [6]) | IC50 (Prostatic carcinoma cell) | Activity (LNCaP C4-2 [7]) | Activity (LNCaP C4-2 [8])
1 | Cc1c(C2CC(c3ccncc3)=NO2)c2ccccc2n1Cc1ccc(Cl)cc1 (stereo not given) | 6.66 µM | 2.5 µM | 13.5 µM | 11.2 µM |  | 8.33 µM | 2.5 µM | Active | Active | inactive | Active | Active |  |  | 
2 | COc1cccc2c1C(=O)c1c(O)c3c(c(O)c1C2=O)C[C@@](O)(C(=O)CO)C[C@@H]3O[C@H]1C[C@H](N)[C@H](O)[C@H](C)O1 [DOXORUBICIN] |  | 3.25 µM | 9.12 µM | 9.58 µM |  |  | 3.9 µM |  |  |  |  |  |  |  | 
3 | c1ccc2c(C3CC(c4ccncc4)=NO3)c[nH]c2c1 (stereo not given) | 19.7 µM | 12.8 µM | 30.5 µM | > 100 µM |  | > 100 µM | > 100 µM |  |  |  |  |  |  |  | 
4 | COc1cc(-c2nnc(-c3cn(C)c4ccccc34)[nH]2)cc(OC)c1OC |  |  |  |  |  |  |  |  |  |  |  |  | 800 nM |  | 
5 | Clc1ccc(Cn2cc(C3CC(c4ccncc4)=NO3)c3ccccc32)cc1 (stereo not given) | 13.7 µM | 11.4 µM | > 100 µM | 25.7 µM |  | 9.6 µM | 10.2 µM |  |  |  |  |  |  |  | 
6 | Cc1[nH]c2ccccc2c1C1CC(c2ccncc2)=NO1 (stereo not given) | 26.6 µM | 45.1 µM | 95.5 µM | 21.2 µM |  | 17.3 µM | > 100 µM |  |  |  |  |  |  |  | 
7 | COc1ccc2c(C3CC(c4ccncc4)=NO3)cn(Cc3ccc(Cl)cc3)c2c1 (stereo not given) | > 100 µM | > 100 µM | > 100 µM | 95.1 µM |  | 17.3 µM | 37.2 µM |  |  |  |  |  |  |  | 
8 | OO |  |  |  |  |  |  |  |  |  | Active |  |  |  |  | 
9 | COc1ccc2c(c1)c(C1CC(c3ccncc3)=NO1)cn2Cc1ccc(Cl)cc1 (stereo not given) | 26 µM | > 100 µM | > 100 µM | 55.2 µM |  | 10.6 µM | 14.2 µM |  |  |  |  |  |  |  | 

The next lines start with results.

Row | IC50 (MDA-MB-231) | IC50 (LNCaP C4-2 [1]) | IC50 (BXPC-3) | IC50 (PC-3) | IC50 (NCI-H460) | SMILES | IC50 (CWR22R) | IC50 (HEK293) | Activity (LNCaP C4-2 [2]) | Activity (LNCaP C4-2 [3]) | Activity (LNCaP C4-2 [4]) | Activity (LNCaP C4-2 [5]) | Activity (LNCaP C4-2 [6]) | IC50 (Prostatic carcinoma cell) | Activity (LNCaP C4-2 [7]) | Activity (LNCaP C4-2 [8])
10 | 5 µM | 8 µM | 9.5 µM | 12.9 µM |  | Fc1ccc2c(C3CC(c4ccncc4)=NO3)c[nH]c2c1 (stereo not given) | 3.66 µM | 9.5 µM |  |  |  |  |  |  |  | 
11 | 26 µM | 71.2 µM | > 100 µM | 42.6 µM |  | COc1ccc2[nH]cc(C3CC(c4cc(OC)c(OC)c(OC)c4)=NO3)c2c1 (stereo not given) | 11.3 µM | 45.4 µM |  |  |  |  |  |  |  | 
12 | > 100 µM | 65.5 µM | > 100 µM | 70.1 µM |  | COc1ccc(C2=NOC(c3c[nH]c4ccccc34)C2)cc1OC (stereo not given) | 16.7 µM | > 100 µM |  |  |  |  |  |  |  | 
13 | 11.7 µM | 5 µM | 13.5 µM | 15.5 µM |  | COc1cc(C2=NOC(c3c[nH]c4ccccc34)C2)cc(OC)c1OC (stereo not given) | 4.51 µM | 5 µM |  |  |  |  |  |  |  | 
14 | 7.38 µM | 3.5 µM | 9.5 µM | 10.5 µM |  | COc1ccc2c(C3CC(c4ccncc4)=NO3)c[nH]c2c1 (stereo not given) | 16.3 µM | 4.16 µM |  | Active | inactive | Active |  |  | Active | Active
15 | 26.6 µM | 15.8 µM | 27 µM | > 100 µM |  | c1ccc2c(C3CC(c4ccc5c(c4)OCO5)=NO3)c[nH]c2c1 (stereo not given) | > 100 µM | > 100 µM |  |  |  |  |  |  |  | 
16 |  |  |  |  | 6.2 nM | COc1cc(-c2cnc(-c3ccc4c(ccn4C)c3)o2)cc(OC)c1OC |  |  |  |  |  |  |  |  |  | 
17 | > 100 µM | > 100 µM | 68.5 µM | > 100 µM |  | COc1ccc2[nH]cc(C3CC(c4ccncc4)=NO3)c2c1 (stereo not given) | 35.5 µM | > 100 µM |  |  |  |  |  |  |  | 
